Screening results deposited in PubChem by several laboratories.
Only some compounds are listed: those with a hit (about 2% of all), similar ones and a draw of the others.
CaV13 ICDI inh: Primary screen for inhibitors of IQ motif and Ca2+-dependent inactivation inhibitor domain binding in CACNA1D, Förster resonance energy transfer in living cells, …; HEK cells, CFP/YFP FRET ICDI-IQ, plate reader, 10 min; percent FRET-ratio fall versus neutral wells; inhibition, % at 12.3 µM; 340,000 tested, 0.098% active; AID 743397;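 active means mean replicate inhibition of at least 30% and at least 1% of replicates passing that level; inconclusive means only one of the two criteria is met; inactive means neither criterion is met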;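 further: 0% = median of the neutral control wells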
Xi reactivation: X-chromosome reactivation activator; 360,000 tested, 0.055% active; XiGFP mouse fibroblasts, % GFP-positive cells imaging, 3 d; cells co-treated with 5-aza-dC sensitizer; scaled so ellipticine positive control = 100%; activation, % at 7.58 µM;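 active means mean normalized replicate activation at least 10% and every replicate at or above 10%; inconclusive means only one of the two criteria met; inactive means mean below 10% and not all replicates reach 10%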;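 further: 0% = median of on-plate neutral control wells and 100% = ellipticine 6 µM median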
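Assay system – SV40-immortalized XiGFP fibroblast cells, line 68-5-11 · Buffer or medium – DMEM supplemented with 5-aza-dC as sensitizing agent · Dosing – one concentration, pinned · Benchmarks – positive control ellipticine, 6 µM final · Times – 3 days compound exposure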
LGR2 inh: Drosophila LGR2 receptor signaling inhibition. HEK293 LGR2, CRE-luciferase, bursicon-stimulated, 4 h. inhibition, % at 9.99 µM. 380,000 tested, 0.35% active. AID 720647;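 active means drop in luminescence signal, shown as inhibition above about 50% in the replicate tests, limit read from the data, passing the limit was not always enough; inconclusive means probably only some replicates passing the limit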;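 further: agonist challenge used bursicon conditioned medium at about half maximal strength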
TROY NFkB inh: TROY signaling inhibition; Q293 LMP1-TROYcd NF-kB luciferase reporter, 4 h; inhibition, % at 10 µM; 360,000 tested, 0.98% active;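 active means compounds whose plate-normalised and pattern-corrected inhibition of the luciferase reporter signal at the single screening dose is 50% or more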
TWEAK-Fn14 inh: blocks TWEAK-Fn14 interaction in a reporter cell assay | TWEAK-stimulated Fn14 reporter cells, luciferase luminescence, 8 h | inhibition, % at 10 µM | 360,000 tested, 2% active | AID 1159606; in the data active means inhibition above about 50%
An asterisk follows results filed as active; ? = inconclusive; · = not tested or not shown; + = active, no number.

SMILES | CaV13 ICDI inh | Xi reactivation | LGR2 inh | TROY NFkB inh | TWEAK-Fn14 inh
C[C@@H]1CN([C@H](C)CO)C(=O)Cc2cc(NC(=O)Cc3cn(C)c4ccccc34)ccc2O[C@H]1CN(C)Cc1ccc(C(=O)Nc2ccccc2N)cc1 | · | 0 | -12 | · | ·
CN1CCN(c2ccc(-c3cc(NC=O)c4ncc(-c5ccc(F)c(Cl)c5)n4c3)cc2)CC1 | -15 | 0 | -30 | 51* | -24
C[C@@H]1CN([C@H](C)CO)C(=O)c2cc(NC(=O)CCCN(C)C)ccc2O[C@@H](C)CCCCO[C@@H]1CN(C)Cc1ccc(C(=O)O)cc1 | · | 0 | -4 | · | ·
Cc1cccn2c(=O)c3cc(C(=O)NCCc4ccccc4)c(=N)n(CCCn4ccnc4)c3nc12 | 33* | · | · | -3 | -18
C[C@@H]1CN([C@H](C)CO)C(=O)c2cccc(NS(=O)(=O)c3cccs3)c2O[C@@H]1CN(C)Cc1ccc(Oc2ccccc2)cc1 | · | 0 | -22 | · | ·
O=C(NCC[C@@H]1CC[C@@H](NS(=O)(=O)c2ccccc2)[C@H](CO)O1)c1ccccc1F | · | 0 | -7 | · | ·
CCCCCCCN(c1ccccc1)[C@@H]1C[C@H]2CCCC(=O)N3CC[C@@H](C1)[C@@H]23 | -10 | 0 | 52* | 38 | 34
COc1ccc(S(=O)(=O)Nc2ccc3c(c2)CC(=O)N([C@H](C)CO)C[C@H](C)[C@H](CN(C)C(=O)Nc2ccc(F)cc2)O3)cc1 | · | 0 | 3 | · | ·
CN(C)c1ccc(-c2nnc(-c3cccs3)o2)cc1 | -4 | 0 | 16 | 18 | 63*
CC[C@@]1(C(=O)OC)N[C@H](CN(C)S(=O)(=O)c2ccc(C(F)(F)F)cc2)[C@@H]2C(=O)N(C)C(=O)[C@@H]21 | -2 | 0 | -6 | 17 | 83*
COCCn1c(C)cc(C(=O)CSc2nc3ccccc3s2)c1C | -4 | 0 | 61* | 60* | 51*
CCCCN(CC)c1nc(-c2ccncc2)nc2ccccc12 | -9 | · | · | 26 | 57*
CCOC(=O)c1c(C)[nH]c(C2=NNC(=NC3CC3)SC2)c1C | · | · | · | 84* | 85*
c1ccc(CSc2ncnc3sccc23)cc1 | -4 | 0 | -15 | 1 | 5
O=C(O)C[C@@H]1C=C[C@H](NC(=O)c2ccccc2F)[C@H](CO)O1 | · | 0 | 18 | · | ·
Cc1ccc2oc(C(=O)N3CCN(c4cccc(C)n4)CC3)c(C)c2c1 | -19 | 0 | -14 | -33 | 69*
CCCC(=O)Nc1ccc2c(c1)C(=O)N(C)[C@H]1CC[C@@H](CC(=O)NCCCN(C)C)O[C@H]1CO2 | · | 0 | -5 | · | ·
CCSc1nsc(NC(=O)Nc2cccc(F)c2)n1 | -1 | 0 | -1 | 48 | 55*
O=C(Nc1cccc(Cl)c1)c1cc(N=Nc2ccc([N+](=O)[O-])cc2Cl)ccc1O | -14 | 0 | -15 | 39 | 83*
c1ccc(-c2ccc(-c3nc(-c4ccncc4)no3)cc2)cc1 | -13 | · | · | 30 | 65*
CNC(=O)NC(=O)COC(=O)CCCSc1nc2ccccc2s1 | -3 | 0 | · | 40 | 59*
O=C(C[C@H]1C[C@@H]2c3cc(NC(=O)c4ccc5c(c4)OCO5)ccc3O[C@@H]2[C@@H](CO)O1)NCC1CC1 | · | 0 | 13 | · | ·
COCCn1c(C)cc(C(=O)COC(=O)c2ccc(Cl)c(S(N)(=O)=O)c2)c1C | -11 | 0 | 37 | 10 | 72*
O=C(O)c1ccc(N/N=C/c2ccc(-c3ccccc3Cl)o2)cc1 | + | -1 | -27 | 14 | 51*
N=c1oc2cc(O)ccc2cc1C(=O)Nc1nc2ccccc2s1 | 81* | 0 | -15 | 50* | 53*
SMILES | CaV13 ICDI inh | Xi reactivation | LGR2 inh | TROY NFkB inh | TWEAK-Fn14 inh
COc1ccc(NC(=O)Nc2ccc3c(c2)[C@@H]2C[C@H](CC(=O)N4CCc5ccccc5C4)O[C@H](CO)[C@@H]2O3)cc1 | · | 0 | -15 | · | ·
COc1ccc(-c2csc3ncnc(N4CCN(c5cccc(OC)c5)CC4)c23)cc1 | -9 | 0 | -9 | 16 | 54*
Cc1cc(N/N=C/c2ccc([N+](=O)[O-])o2)nc2ccccc12 | -132 | 43* | -3 | -18 | -15
O=C1[C@H](Cc2ccc(C(F)(F)F)cc2)CCn2cc(nn2)COC[C@@H]2CCCCN2C(=O)[C@H](Cc2ccc(C(F)(F)F)cc2)CCn2cc(nn2)COC[C@@H]2CCCCN12 | · | 0 | · | · | ·
C[C@H]1CCCCO[C@@H](CN(C)S(=O)(=O)c2cccs2)[C@@H](C)CN([C@@H](C)CO)C(=O)c2cc(N(C)C)ccc2O1 | · | 0 | -11 | · | ·
CCNC(=O)Nc1ccc2c(c1)C(=O)N(C)[C@H]1CC[C@@H](CC(=O)NCC3CCCCC3)O[C@@H]1CO2 | · | 0 | 5 | · | ·
C[C@@H]1CN([C@@H](C)CO)C(=O)c2cccc(NC(=O)Nc3ccc(F)cc3)c2O[C@@H]1CN(C)Cc1ccc(C(=O)Nc2ccccc2N)cc1 | · | -1 | -13 | · | ·
O=C(Nc1ccccc1F)N(CCCN1CCOCC1)Cc1cc2cc3c(cc2[nH]c1=O)OCCO3 | -6 | · | · | 58* | 14
Cc1ccc(S(=O)(=O)Nc2ccc3c(c2)C(=O)N([C@H](C)CO)C[C@@H](C)[C@H](CN(C)S(=O)(=O)c2cn(C)cn2)OCCCC[C@@H](C)O3)cc1 | · | 0 | 4 | · | ·
COc1cccc(C2=NO[C@@H]3C(=O)N(c4ccc5c(c4)OCCO5)C(=O)[C@H]23)c1OC | -4 | · | · | 69* | 77*
CCCS(=O)(=O)N1CCCC(C(=O)Oc2ccc(Cl)cc2)C1 (configuration not stated) | -3 | 0 | 11 | 0 | -13
CCOC(=O)c1nc(Nc2ccc(Nc3ccccc3)cc2)c2ccccc2n1 | 3 | -1 | 20 | 54* | 43
N#CC1(C#N)CC(C=O)=C(N)C1(C#N)CC(=O)C12CC3CC(CC(C3)C1)C2 (configuration not stated) | -4 | 0 | 2 | 31 | 87*
CC[n+]1ccccc1/C=C1\Sc2ccc(C)cc2N1C | -30 | 1 | 13 | 9 | 13
CC(C)=CCC/C(C)=C/CNC(=O)C[C@H]1C[C@H](C(=O)N(C(C)C)C(C)C)[C@@]2(C)c3[nH]c4ccc(Cl)cc4c3CCN2C1=O | -10 | 0 | -2 | 7 | 56*
CCN(CC)c1ccc2cc(-c3nnc(-c4ccccc4)o3)c(=O)oc2c1 | · | · | -16 | 44 | 67*
CC(C)NC(=O)N(C)C[C@@H]1Oc2ncc(C#Cc3ccccc3F)cc2C(=O)N([C@@H](C)CO)C[C@H]1C | · | 0 | -4 | · | ·
O=C(CCl)N1N=C(c2cccs2)CC1c1ccco1 (configuration not stated) | -12 | 0 | 1 | 1 | 67*
CC1(C)C=Cc2c(ccc3c2OC[C@H](c2ccc(O)cc2O)C3)O1 | -5 | 0 | -38 | -16 | 10
COc1cccc(CNc2nc3cc(-c4ccc(OC)c(OC)c4)sc3c(=O)n2C)c1 | -6 | 0 | 3 | 41 | 54*
COc1ccc2oc(=O)c(C(=O)Nc3cccc(C(C)=O)c3)cc2c1 | -3 | 0 | -41 | -26 | -41
O=C(Cc1cccs1)N1CCN=C1SCc1cccc(F)c1 | -2 | 0 | 8 | -4 | 81*
